Results taken from ChEMBL document CHEMBL1122679, “Beta-adrenergic blocking agents: substituted phenylalkanolamines. Effect of side-chain length on beta-blocking potency in vitro” (J Med Chem, 1984).

What was measured:
Cavia porcellus [1] = species on record: Cavia porcellus; test: Beta-adrenoceptor blocking potency in the isolated guinea pig heart, giving 50% inhibition of isoproterenol-induced tachycardia relative to oxprenolol; type: functional
Cavia porcellus [2] = species on record: Cavia porcellus; test: Beta-adrenoceptor blocking potency in the isolated guinea pig heart, giving 50% inhibition of isoproterenol-induced tachycardia; type: functional
Outline: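 Langendorff-perfused isolated hearts from male Pirbright guinea pigs (330-640 g), removed under urethane anesthesia (1.5 g/kg ip). Perfusion with oxygenated Krebs-Henseleit plus ascorbic acid and NaEDTA at 36 °C. Heart rate recorded continuously. After ~30 min control, DL-isoproterenol sulfate (0.005 µg/mL) was added to the perfusate. Increasing compound concentrations were then given, 10 min each, against the isoproterenol tachycardia.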

Cavia porcellus [3] = species on record: Cavia porcellus; test: Compound was evaluated for beta-adrenoceptor blocking potency in the isolated guinea pig, giving 50% inhibition of isoproterenol-induced tachycardia relative to oxprenolol; type: functional
[4] = Partition coefficient (logP); type: physicochemical; details: octanol/water
Outline: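 Octanol/buffer partitioning. Compounds at about 10^-4 M in 0.067 M pH 7.4 phosphate buffer (octanol-saturated) were shaken with buffer-saturated 1-octanol for 1 h at 25.0 °C, then centrifuged. Concentrations in each phase were measured spectrophotometrically. The coefficient was taken as the octanol/buffer concentration ratio, done in triplicate.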

[5] = pK value is evaluated; type: ADME; details: read-out: pK
Outline: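 Spectrophotometric determination. Dilute solutions were circulated through a glass electrode and a 1-cm spectrophotometer cell. pKa was calculated from the pH-dependent spectra.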

logP ([4]; read-out: logP) | pKa [5] | logP [4] | Structure (SMILES) | Relative activity (Cavia porcellus [1]) | -Log concentration (Cavia porcellus [2]) | Relative activity (Cavia porcellus [3])
– | – | – | COc1ccccc1C(O)CNCCOc1ccc(O)c(C(N)=O)c1 (stereo unspecified) | 0.33 | 7.12 log_unit | –
1.14 | 8.8 | – | COc1ccccc1OCC(O)CNCCOc1ccc(O)c(C(N)=O)c1 (stereo unspecified) | – | 8.45 log_unit | 6.9
– | – | – | NC(=O)c1cc(OCCNCC(O)CCc2ccccc2)ccc1O (stereo unspecified) | 0.19 | 6.9 log_unit | –
– | – | – | Cc1ccccc1CCC(O)CNCCOc1ccc(O)c(C(N)=O)c1 (stereo unspecified) | 0.3 | 7.08 log_unit | –
-0.44 | 9.8 | – | COc1ccccc1OCC(O)CNC(C)(C)C (stereo unspecified) | 0.45 | 7.26 log_unit | –
1.56 | 8.9 | – | COc1ccccc1CCC(O)CNCCOc1ccc(O)c(C(N)=O)c1 (stereo unspecified) | 1.8 | 7.85 log_unit | –
-0.21 | 9.9 | – | COc1ccccc1CCC(O)CNC(C)(C)C (stereo unspecified) | 0.012 | 5.67 log_unit | –
– | – | – | NC(=O)c1cc(OCCNCC(O)Cc2ccccc2)ccc1O (stereo unspecified) | 0.018 | 5.84 log_unit | –
– | – | – | COc1ccc(CCC(O)CNCCOc2ccc(O)c(C(N)=O)c2)cc1 (stereo unspecified) | – | 6.07 log_unit | 0.029
– | 9.4 | 0.2 | C=CCOc1ccccc1OCC(O)CNC(C)C (stereo unspecified) [OXPRENOLOL] | 1 | 7.6 M l-1 | –
– | – | – | COc1ccccc1CCCCC(O)CNCCOc1ccc(O)c(C(N)=O)c1 (stereo unspecified) | 0.068 | 6.43 log_unit | –
1.24 | – | – | NC(=O)c1cc(OCCNCC(O)c2ccccc2)ccc1O (stereo unspecified) | 0.011 | 5.66 log_unit | –
– | – | – | COc1ccccc1CCCC(O)CNCCOc1ccc(O)c(C(N)=O)c1 (stereo unspecified) | 0.1 | 6.6 log_unit | –
– | – | – | COc1ccccc1CC(O)CNCCOc1ccc(O)c(C(N)=O)c1 (stereo unspecified) | 0.061 | 6.39 log_unit | –
– | – | – | NC(=O)c1cc(OCCNCC(O)CCCCc2ccccc2)ccc1O (stereo unspecified) | 0.018 | 5.85 log_unit | –
